Results taken from ChEMBL document CHEMBL4428054, “Synthesis of Fluorescent Binaphthyl Amines That Bind c-MYC G-Quadruplex DNA and Repress c-MYC Expression” (J Med Chem, 2016).
Active and inactive are the calls of the source. The calls are words filed in the database; no cut-off is given here.

Experiments:
Quadruplex DNA [1] = assay: Stabilization of 5'-FAM and 3'-TAMRA-labeled c-MYC G-quadruplex (unknown origin) assessed as change in melting temperature at 1 uM by FRET assay; type: nucleic-acid assay; conditions: unidentified
Outline: (§1)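 FRET melting of dual-labelled (5′-FAM/3′-TAMRA) promoter quadruplexes or duplex in 60 mM potassium cacodylate buffer, pH 7.4. ΔTm is taken against ligand-free Tm. The ligand was tested across a concentration series. Maximum measurable Tm is 93 °C.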

Quadruplex DNA [2] = assay: Stabilization of 5'-FAM and 3'-TAMRA-labeled c-KIT1 G-quadruplex (unknown origin) assessed as change in melting temperature at 1 uM by FRET assay; type: nucleic-acid assay; conditions: unidentified; outline: as §1
Quadruplex DNA [3] = assay: Stabilization of 5'-FAM and 3'-TAMRA-labeled c-KIT2 G-quadruplex (unknown origin) assessed as change in melting temperature at 1 uM by FRET assay; type: nucleic-acid assay; conditions: unidentified; outline: as §1
Quadruplex DNA [4] = assay: Stabilization of 5'-FAM and 3'-TAMRA-labeled k-RAS G-quadruplex (unknown origin) assessed as change in melting temperature at 1 uM by FRET assay; type: nucleic-acid assay; conditions: unidentified; outline: as §1
dsDNA [5] = assay: Stabilization of 5'-FAM and 3'-TAMRA-labeled dsDNA (unknown origin) assessed as change in melting temperature at 1 uM by FRET assay; type: nucleic-acid assay; outline: as §1
dsDNA [6] = assay: Stabilization of 5'-FAM and 3'-TAMRA-labeled dsDNA (unknown origin) assessed as change in melting temperature at 5 uM by FRET assay; type: nucleic-acid assay; outline: as §1
[7] = Selectivity for 5'-FAM and 3'-TAMRA-labeled c-MYC G-qudaruplex (unknown origin) over 5'-FAM and 3'-TAMRA-labeled c-KIT1 G-qudaruplex (unknown origin)
unidentified [8] = assay: Selectivity for 5'-FAM and 3'-TAMRA-labeled c-MYC G-quadruplex (unknown origin) over 5'-FAM and 3'-TAMRA-labeled c-KIT2 G-quadruplex (unknown origin)
unidentified [9] = assay: Selectivity for 5'-FAM and 3'-TAMRA-labeled c-MYC G-quadruplex (unknown origin) over 5'-FAM and 3'-TAMRA-labeled k-RAS G-quadruplex (unknown origin)
Quadruplex DNA [10] = assay: Stabilization of 5'-FAM and 3'-TAMRA-labeled c-MYC G-quadruplex (unknown origin) assessed as change in melting temperature at 1 uM in presence of 100 nM to 10 uM dsDNA by FRET assay; type: nucleic-acid assay; conditions: unidentified
Quadruplex DNA [11] = assay: Stabilization of 5'-FAM and 3'-TAMRA-labeled k-RAS G-quadruplex (unknown origin) assessed as change in melting temperature at 1 uM in presence of 100 nM to 10 uM dsDNA by FRET assay; type: nucleic-acid assay; conditions: unidentified
Quadruplex DNA [12] = assay: Stabilization of 5'-FAM and 3'-TAMRA-labeled c-KIT1 G-quadruplex (unknown origin) assessed as change in melting temperature at 1 uM in presence of 100 nM to 10 uM dsDNA by FRET assay; type: nucleic-acid assay; conditions: unidentified
Quadruplex DNA [13] = assay: Stabilization of 5'-FAM and 3'-TAMRA-labeled c-KIT2 G-quadruplex (unknown origin) assessed as change in melting temperature at 1 uM in presence of 100 nM to 10 uM dsDNA by FRET assay; type: nucleic-acid assay; conditions: unidentified
Quadruplex DNA [14] = assay: Binding affinity to pre-annealed c-MYC G-quadruplex (unknown origin) assessed as hypochromacity at 20 uM in 10 mM Tris.HCl buffer containing 100 mM KCl at pH 7.4 by UV/Visible spectroscopy; type: nucleic-acid assay; conditions: unidentified
Outline: (§2)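 UV–vis titration of 20 μM ligand with preannealed c-MYC quadruplex (0–1.4 equiv) in 100 mM KCl, 10 mM Tris·HCl, pH 7.4. Hypochromicity was followed at the 362 nm ligand band, because the 298 nm band overlaps DNA absorbance. Kd was fitted with the Hill 1 equation.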

Quadruplex DNA [15] = assay: Binding affinity to pre-annealed c-MYC G-quadruplex (unknown origin) in 10 mM Tris.HCl buffer containing 100 mM KCl at pH 7.4 by UV/Visible spectroscopy; type: nucleic-acid assay, unidentified; outline: as §2
dsDNA [16] = assay: Binding affinity to dsDNA (unknown origin) in 10 mM Tris.HCl buffer containing 100 mM KCl at pH 7.4 by UV/Visible spectroscopy; type: nucleic-acid assay
Quadruplex DNA [17] = assay: Binding affinity to pre-annealed c-MYC G-quadruplex (unknown origin) assessed as increase in fluorescence intensity at 1 uM in 100 mM KCl, 10 mM Tris.HCl at pH 7.4 by fluorescence spectroscopy relative to untreated control; type: nucleic-acid assay; conditions: unidentified
Outline: (§3)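 Fluorescence titration in 100 mM KCl, 10 mM Tris·HCl, pH 7.4. Excitation was 350 nm and emission was read at the 430 nm maximum. Ligand (1 μM for c-MYC) was titrated with increasing quadruplex or ds DNA, up to 20 equiv. Change in intensity was scored, and Kd was derived from the titration curves.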

Quadruplex DNA [18] = assay: Binding affinity to pre-annealed c-MYC G-quadruplex (unknown origin) in 100 mM KCl, 10 mM Tris.HCl at pH 7.4 by fluorescence spectroscopy relative to untreated control; type: nucleic-acid assay, unidentified; outline: as §3
Quadruplex DNA [19] = assay: Binding affinity to pre-annealed c-KIT1 G-quadruplex (unknown origin) in 100 mM KCl, 10 mM Tris.HCl at pH 7.4 by fluorescence spectroscopy relative to untreated control; type: nucleic-acid assay, unidentified; outline: as §3
Quadruplex DNA [20] = assay: Binding affinity to pre-annealed c-KIT2 G-quadruplex (unknown origin) in 100 mM KCl, 10 mM Tris.HCl at pH 7.4 by fluorescence spectroscopy relative to untreated control; type: nucleic-acid assay, unidentified; outline: as §3
Quadruplex DNA [21] = assay: Binding affinity to pre-annealed k-RAS G-quadruplex (unknown origin) in 100 mM KCl, 10 mM Tris.HCl at pH 7.4 by fluorescence spectroscopy relative to untreated control; type: nucleic-acid assay, unidentified; outline: as §3
dsDNA [22] = assay: Binding affinity to 20 equivalents of dsDNA (unknown origin) in 100 mM KCl, 10 mM Tris.HCl at pH 7.4 by fluorescence spectroscopy relative to untreated control; type: nucleic-acid assay; outline: as §3
Quadruplex DNA [23] = assay: Binding affinity to c-MYC G-quadruplex (unknown origin) by 1H-NMR spectroscopy; type: nucleic-acid assay; conditions: unidentified
Outline: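 1D 1H NMR of c-MYC quadruplex DNA at different ligand:DNA ratios, monitoring imino and aromatic regions against partial signal assignments. Chemical shift perturbation or line broadening was noted separately at ratios below 1 and at ratios of 1 or above.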

Quadruplex DNA [24] = assay: Effect on parallel topology of c-MYC G-quadruplex (unknown origin) at 0 to 5 equivalent by CD spectroscopy; type: nucleic-acid assay; conditions: unidentified
HeLa [25] = assay: Cytotoxicity against human HeLa cells incubated for 24 hrs by MTT assay; type: functional, cell-based
Outline: (§4)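 MTT growth-inhibition assay in HeLa, A549 and mouse C2C12 cells. Cells given 0.1% DMSO served as control. IC50 values were reported.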

A549 = assay: Cytotoxicity against human A549 cells incubated for 24 hrs by MTT assay; type: functional, cell-based; conditions: A549, 24 h; outline: as §4
C2C12 = assay: Cytotoxicity against mouse C2C12 cells incubated for 24 hrs by MTT assay; type: cell-based; conditions: C2C12, 24 h; outline: as §4
Quadruplex DNA [26] = assay: Stabilization of c-MYC G-quadruplex in human HeLa cells assessed as reduction in c-MYC mRNA level at 5 uM incubated for 24 hrs by RT-PCR method; type: cell-based; parameters: scale not given: the % may be the effect or the level left
Outline: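 qRT-PCR on HeLa cells treated 24 h at 1.0, 2.5 or 5.0 μM. c-MYC mRNA was normalised to GAPDH and compared with 0.1% DMSO-treated control.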

HeLa [27] = assay: Effect on GAPDH mRNA expression in human HeLa cells at 1 to 5 uM incubated for 24 hrs by RT-PCR method; type: ADME, cell-based
Quadruplex DNA [28] = assay: Stabilization of c-MYC G-quadruplex in human HeLa cells assessed as reduction in c-MYC mRNA level at 5 uM incubated for 24 hrs by Western blot method; type: cell-based; parameters: scale not given: the % may be the effect or the level left; conditions: in the assay text read “c-MYC protein level” for “c-MYC mRNA level”
Outline: (§5)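 Western blot of HeLa lysates after 24 h at 1, 2.5 or 5 μM, with DMSO control. c-MYC was probed, GAPDH served as loading control, and bands were quantified by densitometry.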

HeLa [29] = assay: Effect on GAPDH protein expression in human HeLa cells at 1 to 5 uM incubated for 24 hrs by Western blot method; type: ADME, cell-based; outline: as §5
[30] = Drug localization in nucleus of human HeLa cells at 5 uM incubated for 2 hrs by fluorescence microscopy; type: ADME, subcellular
Outline: (§6)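 Intrinsic ligand fluorescence imaged by fluorescence microscopy in HeLa cells after 2 h at 5.0 μM. Merged images were used to assign nuclear versus cytoplasmic localisation.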

[31] = Drug localization in cytoplasm of human HeLa cells at 5 uM incubated for 2 hrs by fluorescence microscopy; type: ADME, subcellular; outline: as §6
HeLa [32] = assay: Cell cycle arrest in human HeLa cells assessed as accumulation at subG1 phase at 5 uM incubated for 24 hrs by propidium iodide staining based flow cytometry (reference value: 2.2%); type: functional
HeLa [33] = assay: Cell cycle arrest in human HeLa cells assessed as accumulation at G0/G1 phase at 5 uM incubated for 24 hrs by propidium iodide staining based flow cytometry (reference value: 61.5%); type: functional
HeLa [34] = assay: Cell cycle arrest in human HeLa cells assessed as accumulation at S phase at 5 uM incubated for 24 hrs by propidium iodide staining based flow cytometry (reference value: 10.8%); type: functional
HeLa [35] = assay: Cell cycle arrest in human HeLa cells assessed as accumulation at G2/M phase at 5 uM incubated for 24 hrs by propidium iodide staining based flow cytometry (reference value: 25.5%); type: functional
HeLa [36] = assay: Induction of apoptosis in human HeLa cells assessed as viable cell level at 5 uM incubated for 24 hrs by Annexin V-FITC staining based flow cytometry; type: functional
HeLa [37] = assay: Induction of apoptosis in human HeLa cells assessed as early apoptotic cells level at 5 uM incubated for 24 hrs by Annexin V-FITC staining based flow cytometry (reference value: 1.1%); type: functional
HeLa [38] = assay: Induction of apoptosis in human HeLa cells assessed as late apoptotic cells level at 5 uM incubated for 24 hrs by Annexin V-FITC staining based flow cytometry (reference value: 0.8%); type: functional
HeLa [39] = assay: Induction of apoptosis in human HeLa cells assessed as necrotic cells level at 5 uM incubated for 24 hrs by Annexin V-FITC staining based flow cytometry (reference value: 0.1%); type: functional

Structure (SMILES): CN(C)CCCn1cc(CNC(=O)c2ccc(Nc3ccc(-c4ccc(Nc5ccc(C(=O)NCc6cn(CCCN(C)C)nn6)cc5)c5ccccc45)c4ccccc34)cc2)nn1
- ΔTm (Quadruplex DNA [1]): 23 °C
- ΔTm (Quadruplex DNA [2]): 11 °C
- ΔTm (Quadruplex DNA [3]): 15 °C
- ΔTm (Quadruplex DNA [4]): 22 °C
- ΔTm (dsDNA [5]): 2 °C
- Activity (dsDNA [6]): inactive
- Selectivity ratio [7]: 3 to 5
- Selectivity ratio (unidentified [8]): 3 to 5
- Selectivity ratio (unidentified [9]): 3 to 5
- Activity (Quadruplex DNA [10]): Active
- Activity (Quadruplex DNA [11]): Active
- Activity (Quadruplex DNA [12]): Active
- Activity (Quadruplex DNA [13]): Active
- Activity (Quadruplex DNA [14]): 37%
- Kd (Quadruplex DNA [15]): 4.4 µM
- Activity (dsDNA [16]): inactive
- fold change (FC) (Quadruplex DNA [17]): 3.5
- Kd (Quadruplex DNA [18]): 4.2 µM
- Kd (Quadruplex DNA [19]): 10.2 µM
- Kd (Quadruplex DNA [20]): 11.1 µM
- Kd (Quadruplex DNA [21]): 11.4 to 13.8 µM
- Activity (dsDNA [22]): inactive
- Activity (Quadruplex DNA [23]): Active
- Activity (Quadruplex DNA [24]): inactive
- IC50 (HeLa [25]): 5.53 µM
- IC50 (A549): ≥ 40 µM
- IC50 (C2C12): ≥ 40 µM
- Activity (Quadruplex DNA [26]): 58%
- Activity (HeLa [27]): Non-Toxic
- Activity (Quadruplex DNA [28]): 68%
- Activity (HeLa [29]): Non-Toxic
- Drug uptake [30]: Active
- Drug uptake [31]: Active
- Activity (HeLa [32]): 32.2%
- Activity (HeLa [33]): 33.7%
- Activity (HeLa [34]): 4.2%
- Activity (HeLa [35]): 29.9%
- Activity (HeLa [36]): Active
- Activity (HeLa [37]): 55.9%
- Activity (HeLa [38]): 12%
- Activity (HeLa [39]): 0.6%

Structure (SMILES): O=C(O)c1ccc(Nc2ccc(-c3ccc(Nc4ccc(C(=O)O)cc4)c4ccccc34)c3ccccc23)cc1
- ΔTm (Quadruplex DNA [1]): 4.5 °C
- ΔTm (Quadruplex DNA [2]): 2.5 °C
- ΔTm (Quadruplex DNA [3]): 2.8 °C
- ΔTm (Quadruplex DNA [4]): 3.8 °C
- ΔTm (dsDNA [5]): 0.5 °C
